Experimental data taken from publication PMC4624502 (Experimental eye research, 2015).

How the values were obtained:
[1] = molecular target: T1, zIRBP (zebrafish IRBP, gene II product, full-length two-module) (Danio rerio, UniProt F1Q9N9); test: fluorescence titration, enhancement of retinol fluorescence; type: binding
T1 sequence (F1Q9N9 22-615): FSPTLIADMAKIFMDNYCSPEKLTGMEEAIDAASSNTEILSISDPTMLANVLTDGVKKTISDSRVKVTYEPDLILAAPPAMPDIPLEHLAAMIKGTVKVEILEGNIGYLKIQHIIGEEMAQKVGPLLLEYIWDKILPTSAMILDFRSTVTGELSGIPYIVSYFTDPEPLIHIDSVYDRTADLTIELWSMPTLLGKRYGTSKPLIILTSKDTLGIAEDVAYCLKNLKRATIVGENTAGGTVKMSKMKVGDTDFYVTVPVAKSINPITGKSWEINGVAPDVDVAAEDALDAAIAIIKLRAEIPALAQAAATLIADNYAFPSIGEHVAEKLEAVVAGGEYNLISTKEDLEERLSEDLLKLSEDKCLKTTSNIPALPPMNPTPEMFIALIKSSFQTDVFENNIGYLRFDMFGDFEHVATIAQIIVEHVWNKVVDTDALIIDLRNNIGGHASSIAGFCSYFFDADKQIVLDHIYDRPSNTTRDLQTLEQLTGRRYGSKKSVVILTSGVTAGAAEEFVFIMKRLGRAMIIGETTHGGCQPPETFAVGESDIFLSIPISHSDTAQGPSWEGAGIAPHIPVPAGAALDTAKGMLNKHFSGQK
Outline: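 Full-length zIRBP was expressed in E. coli BL21(DE3), His-trap purified, TEV-cleaved, and anion-exchange polished (>98% pure). Retinol in ethanol was added in 0.5 µL aliquots at 1 min intervals to 1 µM protein or to buffer (final alcohol ≤2%). Fluorescence was read at ex 330/em 480 nm with oleic acid at 0.0–0.112 µM. Kd came from a nonlinear least-squares one-site Hill fit.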

[2] = molecular target: T2, zebrafish IRBP module 1 (z1) (Danio rerio, UniProt F1Q9N9); test: X-ray crystal structure, […] Å; type: binding; settings: oleic acid in hydrophobic pocket of domain A; pH 7.5, PEG 8000
T2 sequence (F1Q9N9 22-330): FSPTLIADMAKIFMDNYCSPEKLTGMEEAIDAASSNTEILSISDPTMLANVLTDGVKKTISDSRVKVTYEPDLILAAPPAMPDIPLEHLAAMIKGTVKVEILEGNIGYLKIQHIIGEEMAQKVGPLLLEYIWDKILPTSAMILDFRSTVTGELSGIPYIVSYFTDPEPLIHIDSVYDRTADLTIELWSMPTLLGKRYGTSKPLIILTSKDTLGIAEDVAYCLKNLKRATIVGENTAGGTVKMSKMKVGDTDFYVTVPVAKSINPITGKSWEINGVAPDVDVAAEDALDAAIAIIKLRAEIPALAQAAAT

Kd [1]	Compound	X-ray crystal structure, 1.90 Å [2]
910 ± 50 nM	CC1=C(/C=C/C(C)=C/C=C/C(C)=C/CO)C(C)(C)CCC1 [all-trans retinol]	–
–	CCCCCCCC/C=C\CCCCCCCC(=O)O [oleic acid]	electron density for an extended oleic acid molecule in domain A
